Assay results as given in paper PMC4201501 (Journal of chromatography. B, Analytical technologies in …, 2014).
Read-outs that look alike come from different tables or passages of the source.

Experiments:
[1] = Stability of SP-141 in mouse plasma; type: in vitro ADME; details: for percentage of intact compound remaining after three freeze-thaw cycles: three freeze-thaw cycles (-20°C/room temperature)
[2] = Stability of stock solutions at room temperature; type: physicochemical; details: stock solution in acetonitrile, room temperature (25°C), at least 24 h
Summary of the method: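 Primary stock solutions (10 mM in acetonitrile) of test compound and internal standard were held at room temperature (25°C) for 6, 12 and 24 h before analysis.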

[3] = Autosampler stability of extracted plasma samples; type: physicochemical, mouse; details: extracted plasma sample, 4°C, 36 h
Summary of the method: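 Extracted mouse-plasma QC samples (1.94, 81.0, 129.6 ng/mL; IS 16.2 ng/mL) were prepared by n-hexane–dichloromethane–2-propanol (20:10:1) extraction, dried under nitrogen at 40°C, and reconstituted in ACN–water 50:50. They were injected immediately (time 0), then re-injected after 36 h at 4°C in the autosampler. Quantitation was by C18 gradient LC–positive ESI MRM, as percentage of intact compound versus time 0.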

[4] = type: in vivo, CD-1 mice; details: CD-1, mouse, plasma, 40 mg/kg
MDM2 protein = details: cited from earlier work
[5] = system: human breast and pancreatic cancers; details: cited from earlier work

## COc1ccc2[nH]c3c(-c4cccc5ccccc45)nccc3c2c1 [SP-141, 6-methoxy-1-(naphthalen-1-yl)-9H-pyrido[3,4-b]indole]
[1]; 1.94 ng/mL
  percentage of intact compound remaining after three freeze-thaw cycles: 96.4% ± 0.6%
[1]; 81.0 ng/mL
  percentage of intact compound remaining after three freeze-thaw cycles: 96.2% ± 2.4%
[1]; 129.6 ng/mL
  percentage of intact compound remaining after three freeze-thaw cycles: 99.3% ± 2.5%
[1]; 4°C, 24 h, all QC concentrations
  compound remained intact after 24-h storage: more than 95.3%
[1]; 25°C, up to 24 h, prior to extraction
  stability in plasma at room temperature: relatively stable
[1]; 37°C, 24 h, all QC concentrations
  compound remaining after 24-h incubation: more than 83.0%
[1]; −80°C, 4 weeks, all concentrations tested
  intact drug remained after storage for 4 weeks: more than 92.2%
[2]
  stability of stock solution: stable
[3]; 1.94 ng/mL
  percentage of intact compound in the autosampler: 96.3% ± 2.7%
[3]; 81.0 ng/mL
  percentage of intact compound in the autosampler: 98.5% ± 3.1%
[3]; 129.6 ng/mL
  percentage of intact compound in the autosampler: 96.8% ± 0.6%
[4]; ip
  AUC(0-inf): 13200 ng·h/mL
  AUC(0-t): 12600 ng·h/mL
  Cmax: 4420 ng/mL
  Tmax: 10 min
  concentration at 10 min: 4420 ng/mL
  concentration at 24 h: < 150 ng/mL
  half-life: 107 min
[4]; iv
  AUC(0-inf): 8540 ng·h/mL
  AUC(0-t): 8340 ng·h/mL
  Cmax: 5530 ng/mL
  concentration at 5 min: 5530 ng/mL
  concentration at 24 h: < 20 ng/mL
  half-life: 58.8 min
MDM2 protein
  binding to the MDM2 protein: directly binds
[5]
  potency against human breast and pancreatic cancers: high potency
  toxicity at doses leading to tumor regression: without any observable toxicity

## COc1ccc2c(c1)[nH]c1c(-c3ccc4ccccc4c3)nccc12 [SP-157, 7-methoxy-1-(naphthalen-2-yl)-9H-pyrido[3,4-b]indole, reference compound]
[2]
  stability of stock solution: stable
